Experimental findings from article PMC4013241 (Molecular cancer therapeutics, 2014) are described below.

Type in all cases: cell-based, human
Assay [1] relates to U87 cells. Nature of the assay: Flow cytometric cell cycle analysis. The conditions noted are these: 24 h, 13.3 μM GFN, control 66 ± 0.9%. In general terms: Flow cytometry measures light scatter and fluorescence of single cells or particles in a stream.
Assay [2] relates to U87 cells. Briefly: Annexin V apoptosis by flow cytometry. The settings on record: 24 h. Summed up:
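U87 cells in 12-well plates, cultured overnight, then exposed 24 h to test compound (6.3 μM), an EGFR inhibitor (13.3 μM) or both. Floating and attached cells were pooled and stained with Annexin V-FITC (10 μg/ml) in HEPES-buffered saline (pH 7.4) with Ca2+ and Mg2+. Flow cytometry at 5000 events/sample. Reported as mean ± S.D. of three experiments.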

In assay [3] the test system is p-Akt, phosphorylation of its downstream proteins and p-Erk. Briefly: Western blot of p-Akt, its downstream proteins and p-Erk in U87 cells. The settings on record: 70 μM ON1231120 or 10 μM ON1231320, 1 h. Summed up: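 U87 cells on 10 cm plates, 1 h exposure to test compound. Lysates were prepared in buffer with PMSF and phosphatase/protease inhibitors, sonicated, held 30 min on ice and cleared at 21,000 × g for 10 min at 4°C. Blotting used 20 μg protein on SDS-PAGE and PVDF, blocked in 5% nonfat milk. Primary antibodies 1 h at room temperature or overnight at 4°C.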
(In general: A western blot detects proteins with antibodies after separation by electrophoresis.)

For the molecule `COc1cc2ncnc(Nc3ccc(F)c(Cl)c3)c2cc1OCCCN1CCOCC1` [GFN, gefitinib, reference compound], in the assay with U87 cells [1], the “percentage of cells in the G1 phase” value is on record as 80.9 ± 2.5%. In addition, in the assay on U87 cells [2], the “apoptotic cell death (Annexin V staining)” value was “did not cause apoptotic cell death”. Regarding `Cn1c(=O)c(S(=O)(=O)c2ccc(F)cc2F)cc2cnc(Nc3ccc4[nH]ccc4c3)nc21` [ON1231320], in assay [3], the “effects on p-Akt, its downstream proteins and p-Erk” value is “negligible effects”.
